Paper PMC9401513 (Clinical Cancer Research, 2021)
Entries after “also recorded” stand apart in the source; their conditions may differ.

How the values were obtained:
advanced NSCLC = test: Objective tumor response by RECIST v1.1, NSCLC; type: in vivo, human
How it was run: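 Investigators assessed tumor response by RECIST v1.1 every 6 weeks (every-3-weeks cohorts) or every 8 weeks (every-2-weeks cohorts). CR and PR in expansion cohorts were confirmed by repeat assessment at least 4 weeks later, and ORR was calculated. NSCLC patients were preselected for moderate-to-high tumor PTK7 by IHC. Later TNBC patients were preselected for moderately high-to-high PTK7. Ovarian cancer patients were platinum-resistant and not preselected.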

[1] = system: patients with advanced solid tumors; test: Dose-limiting toxicity, MTD and RP2D determination; type: in vivo, human
How it was run: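 Dose escalation followed the modified toxicity probability interval method. Target DLT rate was 25%, with an acceptable interval of 20–30%, a beta(0.75, 0.65) prior and a 0.975 exclusion threshold. DLTs were treatment-related events in cycle 1, monitored over 28 days: grade 4 neutropenia >7 days, grade ≥3 nonhematologic nonhepatic toxicity, or >2-week cycle delay. MTD was the highest dose with DLT rate <0.30 in ≥9 evaluable patients. Dosing was IV every 3 weeks (0.2–3.7 mg/kg) or every 2 weeks (2.1, 2.8, 3.2 mg/kg).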

[2] = Clinical pharmacokinetics; type: in vivo, human; conditions: for systemic exposure (AUCtau, Cmax) versus dose: 0.2 to 3.7 mg/kg every 3 weeks dose levels of PF-06647020; for Cmax: ADC, Cycle 1 single dose, geometric mean (geometric % CV)
CYP3A4 = CYP3A4 (Homo sapiens, UniProt P08684); test: Drug-drug interaction substudy with multiple-dose fluconazole; type: in vivo; conditions: PF-06647020 co-administered with multiple-dose fluconazole, 11 patients
How it was run: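 Single-dose test ADC was given alone in cycle 1 (reference) and co-administered with multiple-dose fluconazole in cycle 2 (test). Unconjugated payload exposure was measured as dose-normalized AUCinf and Cmax from noncompartmental analysis. Results were expressed as ratios of adjusted geometric means with 90% confidence intervals.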

[3] = every 2 weeks, N = 6, (95% CI), NR, not reached
[4] = every 3 weeks, N = 25, (95% CI)

CYP3A4, sequence (P08684 whole entry): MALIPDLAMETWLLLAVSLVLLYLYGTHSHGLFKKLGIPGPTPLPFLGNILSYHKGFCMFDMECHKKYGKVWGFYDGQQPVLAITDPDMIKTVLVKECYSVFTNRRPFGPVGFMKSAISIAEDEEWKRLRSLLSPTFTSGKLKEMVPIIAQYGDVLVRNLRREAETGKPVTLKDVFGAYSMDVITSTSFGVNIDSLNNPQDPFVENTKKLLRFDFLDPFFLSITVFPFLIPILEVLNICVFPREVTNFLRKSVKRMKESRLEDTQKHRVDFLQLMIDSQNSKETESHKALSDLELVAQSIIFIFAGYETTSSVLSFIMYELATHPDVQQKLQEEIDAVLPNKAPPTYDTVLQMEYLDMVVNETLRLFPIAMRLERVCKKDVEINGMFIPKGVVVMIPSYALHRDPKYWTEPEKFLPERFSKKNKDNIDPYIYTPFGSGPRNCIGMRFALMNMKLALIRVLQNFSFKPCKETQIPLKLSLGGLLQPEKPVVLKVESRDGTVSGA

B1: cofetuzumab pelidotin (conjugate, chains of the INN, looked up)
VH: QVQLVQSGPEVKKPGASVKVSCKASGYTFTDYAVHWVRQAPGKRLEWIGVISTYNDYTYNNQDFKGRVTMTRDTSASTAYMELSRLRSEDTAVYYCARGNSYFYALDYWGQGTSVTVSS
VL: EIVLTQSPATLSLSPGERATLSCRASESVDSYGKSFMHWYQQKPGQAPRLLIYRASNLESGIPARFSGSGSGTDFTLTISSLEPEDFAVYYCQQSNEDPWTFGGGTKLEIK
modifications: auristatin-0101 payload, vc linker
- PRs (number) (advanced NSCLC; 2.8 mg/kg every 3 weeks): 4
- PRs (number) (advanced NSCLC; 3.2 mg/kg every 2 weeks): 2
- overall objective response rate (advanced NSCLC; both regimens, n = 31): 19%
- CR (advanced NSCLC; every 2 weeks, N = 6): 0 N
- PR (advanced NSCLC; every 2 weeks, N = 6): 2 N
- ORR (advanced NSCLC; every 2 weeks, N = 6, (95% CI)): 33 (4–78) %
- mDOR (advanced NSCLC; [3]): NR (3.7–NR)
- mPFS (advanced NSCLC; [3]): 2.7 (1.0–NR) mo
- CR (advanced NSCLC; every 3 weeks, N = 25): 0 N
- PR (advanced NSCLC; every 3 weeks, N = 25): 4 N
- ORR (advanced NSCLC; [4]): 16 (5–36) %
- mDOR (advanced NSCLC; [4]): 5.7 (1.5–9.9) mo
- mPFS (advanced NSCLC; [4]): 2.9 (1.4–6.1) mo
- DLT observed ([1]; 2.8 mg/kg every 2 weeks, n = 10): grade 3 neutropenic infection in 1 patient
- DLT observed ([1]; 3.2 mg/kg every 2 weeks, n = 12): grade 3 abdominal pain in 2 patients
- DLTs reported ([1]; 3.7 mg/kg every 3 weeks (highest dose), n = 6, two DLTs): grade 3 headache and fatigue; also recorded: grade 3 headache and grade 3 fatigue
- DLT rate ([1]; 3.7 mg/kg every 3 weeks, n = 6): 33%
- MTD ([1]; every 2 weeks regimen, dose levels 2.1-3.2 mg/kg): not reached
- MTD (estimated as protocol specified) ([1]; every 3 weeks): 2.8 mg/kg
- RP2D (recommended phase II dose) ([1]; every 3 weeks): 2.8 mg/kg
- AUC ratio between ADC and total antibody ([2]; 2.8 mg/kg every 3 weeks): approximately 0.9
- systemic exposure (AUCtau, Cmax) versus dose [2]: generally increased in a dose-related manner
- systemic exposure (AUCtau, Cmax) versus dose ([2]; listed as ADC): generally increased in a dose-proportional manner
- Cmax ([2]; 2.8 mg/kg Q2W IV): 99.7 µg/mL
- Cmax ([2]; 2.8 mg/kg Q3W IV): 79.8 µg/mL
- impact of fluconazole co-administration on overall exposure (CYP3A4): did not have a notable impact
